Experimental data published in ChEMBL document CHEMBL2146441, “2,6-Disubstituted imidazo[2,1-b][1,3,4]thiadiazoles: search for anticancer agents” (2012).

Key:
Assay type in all cases: functional
HCT-116 = experiment: Cytotoxicity against human HCT116 cells assessed as cell growth at 10^-5 M after 48 hrs by SRB assay; conditions: HCT-116, 48 h, read-out: Activity
Method in brief: (§1)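 NCI-60 five-dose screen. Cells were grown in RPMI 1640 with 5% FBS and seeded at 5000–40,000 cells/well according to doubling time. They were pre-incubated 24 h at 37 °C in 5% CO₂, and time-zero (Tz) plates were TCA-fixed at drug addition. Five 10-fold dilutions of DMSO stock were applied for 48 h. Read-out was SRB staining, 515 nm absorbance, with percent growth calculated versus Tz and untreated control.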

HCT-15 = experiment: Cytotoxicity against human HCT15 cells assessed as cell growth at 10^-5 M after 48 hrs by SRB assay; conditions: HCT-15, 48 h, read-out: Activity; method in brief: as §1
SK-MEL-2 = experiment: Growth inhibition of human SK-MEL-2 cells after 48 hrs by SRB assay; conditions: SK-MEL-2, 48 h; for CC50: read-out: LC50 (the source's name)
Method in brief: (§2)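 Adherent NCI-60 lines grown in RPMI 1640 with 5% FBS, seeded at 5000–40,000 cells/well, and preincubated 24 h at 37 °C, 5% CO2. Compound, stocked in DMSO, given either once at 10^-5 M or at five 10-fold dilutions for 48 h. Cells fixed with cold TCA (final 10%), stained with 0.4% SRB, and read at 515 nm. GI50 taken as 50% reduction in net protein increase versus time-zero and control plates.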

786-0 = experiment: Growth inhibition of human 786-0 cells after 48 hrs by SRB assay; conditions: 786-0, 48 h
Method in brief: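 Same 48 h NCI-60 five-dose SRB protocol. Adherent lines were fixed with cold TCA at 10% final; suspension lines such as CCRF-CEM were fixed with 16% final TCA. Stain was 0.4% SRB in 1% acetic acid for 10 min, solubilized in 10 mM Tris base and read at 515 nm. GI50 came from log concentration–growth curves, solving [(Ti−Tz)/(C−Tz)]×100 = 50.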

T47D = experiment: Cytotoxicity against human T47D cells assessed as cell growth at 10^-5 M after 48 hrs by SRB assay; conditions: read-out: Activity
CCRF-CEM = experiment: Cytotoxicity against human CCRF-CEM cells assessed as cell growth at 10^-4 M after 48 hrs by SRB assay; conditions: read-out: Activity
Method in brief: (§3)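 NCI-60 screen: lines kept in RPMI 1640 with 5% FBS, seeded at 5000–40,000 cells/well by doubling time, preincubated 24 h at 37 °C in 5% CO2. Time-zero plates TCA-fixed at drug addition. DMSO stocks diluted in medium, 48 h exposure. Fixation in cold TCA (final 10% adherent, 16% suspension), 0.4% SRB stain, solubilised in 10 mM Tris base, A515. Percent growth computed against control and time-zero.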

NCI-H522 = experiment: Cytotoxicity against human NCI-H522 cells assessed as cell growth at 10^-7 M after 48 hrs by SRB assay; conditions: NCI-H522, 48 h, read-out: Activity
COLO = experiment: Cytotoxicity against human COLO […] cells assessed as cell growth at 10^-7 M after 48 hrs by SRB assay; conditions: read-out: Activity; method in brief: as §3
SR = experiment: Cytotoxicity against human SR cells assessed as cell growth at 10^-4 M after 48 hrs by SRB assay; conditions: read-out: Activity
HCC 2998 [1] = experiment: Cytotoxicity against human HCC2998 cells assessed as cell growth at 10^-4 M after 48 hrs by SRB assay; conditions: HCC 2998, 48 h, read-out: Activity; method in brief: as §3
OVCAR-4 = experiment: Cytotoxicity against human OVCAR4 cells assessed as cell growth at 10^-4 M after 48 hrs by SRB assay; conditions: OVCAR-4, 48 h, read-out: Activity
DU-145 = experiment: Cytotoxicity against human DU145 cells assessed as cell growth at 10^-4 M after 48 hrs by SRB assay; conditions: DU-145, 48 h, read-out: Activity; method in brief: as §3
OVCAR-5 = experiment: Cytotoxicity against human OVCAR5 cells assessed as cell growth at 10^-7 M after 48 hrs by SRB assay; conditions: OVCAR-5, 48 h, read-out: Activity
NCI-H226 = experiment: Cytotoxicity against human NCI-H226 cells assessed as cell growth at 10^-8 M after 48 hrs by SRB assay; conditions: NCI-H226, 48 h, read-out: Activity
HCC 2998 [2] = experiment: Cytotoxicity against human HCC2998 cells assessed as cell growth at 10^-8 M after 48 hrs by SRB assay; conditions: HCC 2998, 48 h, read-out: Activity; method in brief: as §1
SK-OV-3 = experiment: Cytotoxicity against human SKOV3 cells assessed as cell growth at 10^-8 M after 48 hrs by SRB assay; conditions: SK-OV-3, 48 h, read-out: Activity
RXF 393 = experiment: Cytotoxicity against human RXF393 cells assessed as cell growth at 10^-8 M after 48 hrs by SRB assay; conditions: RXF 393, 48 h, read-out: Activity
UO-31 = experiment: Cytotoxicity against human UO31 cells assessed as cell growth at 10^-8 M after 48 hrs by SRB assay; conditions: UO-31, 48 h, read-out: Activity
HOP-62 = experiment: Cytotoxicity against human HOP62 cells assessed as cell growth at 10^-6 M after 48 hrs by SRB assay; conditions: HOP-62, 48 h, read-out: Activity; method in brief: as §1
LOX IMVI = experiment: Cytotoxicity against human LOXIMVI cells assessed as cell growth at 10^-6 M after 48 hrs by SRB assay; conditions: read-out: Activity
[3] = Cytotoxicity against human NCI-ADR-RES cells assessed as cell growth at 10^-6 M after 48 hrs by SRB assay; conditions: read-out: Activity
OVCAR-3 = experiment: Growth inhibition of human OVCAR3 cells after 48 hrs by SRB assay; conditions: OVCAR-3, 48 h; method in brief: as §2
MOLT-4 = experiment: Growth inhibition of human MOLT4 cells after 48 hrs by SRB assay; conditions: MOLT-4, 48 h
Method in brief: (§4)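 Leukemia suspension lines grown in RPMI 1640 with 5% FBS, seeded at 5000–40,000 cells/well, and preincubated 24 h at 37 °C, 5% CO2. Compound, stocked in DMSO, given either once at 10^-5 M or at five 10-fold dilutions for 48 h. Settled cells fixed with 80% TCA (final 16%), stained with SRB, and read at 515 nm. GI50 calculated against time-zero and control growth.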

[4] = Growth inhibition of human […] cells after 48 hrs by SRB assay; method in brief: as §4
EKVX = experiment: Growth inhibition of human EKVX cells after 48 hrs by SRB assay; method in brief: as §2
BT-549 = experiment: Cytotoxicity against human BT549 cells assessed as cell growth at 10^-6 M after 48 hrs by SRB assay; conditions: BT-549, 48 h, read-out: Activity; method in brief: as §3

| Structure (SMILES) | growth at 10 µM (HCT-116) | growth at 10 µM (HCT-15) | GI50 (SK-MEL-2) | TGI (SK-MEL-2) | CC50 (SK-MEL-2) | GI50 (786-0) | TGI (786-0) | growth at 10 µM (T47D) | growth at 100 µM (CCRF-CEM) | growth at 0.1 µM (NCI-H522) | growth at 0.1 µM (COLO) | growth at 100 µM (SR) | growth at 100 µM (HCC 2998 [1]) | growth at 100 µM (OVCAR-4) | growth at 100 µM (DU-145) | growth at 0.1 µM (OVCAR-5) | growth at 0.01 µM (NCI-H226) | growth at 0.01 µM (HCC 2998 [2]) | growth at 0.01 µM (SK-OV-3) | growth at 0.01 µM (RXF 393) | other results |
| --- | --- | --- | --- | --- | --- | --- | --- | --- | --- | --- | --- | --- | --- | --- | --- | --- | --- | --- | --- | --- | --- |
| COc1ccc(-c2nn3cc(-c4ccc(O)cc4O)nc3s2)cc1 | -62% | 32% | 2.85 µM | 14.2 µM | > 100 µM | 1.72 µM | 3.43 µM | -29% | 8% | 84% | 106% | -35% | -3% | -22% | 2% | 90% | 94% | 98% | 102% | 99% | growth at 0.01 µM (UO-31): 84%; growth at 1 µM (HOP-62): 81%; growth at 1 µM (LOX IMVI): 82%; growth at 1 µM [3]: 81%; GI50 (OVCAR-3): 2.54 µM; LC50 (concentration causing 50% net cell kill) (OVCAR-3): > 100 µM; TGI (OVCAR-3): 8.48 µM; GI50 (MOLT-4): 3.04 µM; LC50 (MOLT-4): > 100 µM; TGI (MOLT-4): 29.8 µM; GI50 [4]: 2.08 µM; LC50 [4]: > 100 µM; TGI [4]: > 100 µM; GI50 (EKVX): 1.95 µM; LC50 (concentration killing 50% of cells) (EKVX): > 100 µM; TGI (EKVX): 41.2 µM; growth at 1 µM (BT-549): 73% |
| COc1ccc(-c2nn3cc(-c4cccc(N)c4)nc3s2)cc1 | 16% | 36% | 5.35 µM | 31.9 µM | > 100 µM | 4.7 µM | 15.9 µM | 7% | 6% | 83% | 101% | 23% | 6% | -34% | -41% | 103% | 92% | 98% | 97% | 90% | LC50 (786-0): 42.9 µM; growth at 0.01 µM (UO-31): 86%; growth at 1 µM (HOP-62): 84%; growth at 1 µM (LOX IMVI): 77%; growth at 1 µM [3]: 85%; GI50 (OVCAR-3): 3.4 µM; LC50 (concentration causing 50% net cell kill) (OVCAR-3): 55.2 µM; TGI (OVCAR-3): 15.9 µM; GI50 (MOLT-4): 3 µM; LC50 (MOLT-4): > 100 µM; TGI (MOLT-4): > 100 µM; GI50 [4]: 1.28 µM; LC50 [4]: > 100 µM; TGI [4]: 26.7 µM; GI50 (EKVX): 1.01 µM; LC50 (concentration killing 50% of cells) (EKVX): > 100 µM; TGI (EKVX): 12.8 µM; growth at 1 µM (BT-549): 87% |
